Measured values from ChEMBL document CHEMBL1127344, “Tridentate ligands containing the SNS donor atom set as a novel backbone for the development of technetium brain-imaging agents” (J Med Chem, 1994).

Assays:
Rattus norvegicus [1] = species on record: Rattus norvegicus; test: Tested for biodistribution of compound at 60 min in rat heart; assay type: ADME, organism-based; settings: in vivo, 1 h
Rattus norvegicus [2] = species on record: Rattus norvegicus; test: Tested for biodistribution of compound at 60 min in rat s. intestine; assay type: ADME, organism-based; settings: in vivo, 1 h
Rattus norvegicus [3] = species on record: Rattus norvegicus; test: Tested for biodistribution of compound at 60 min in rat spleen; assay type: ADME, organism-based; settings: in vivo, 1 h
Rattus norvegicus [4] = species on record: Rattus norvegicus; test: Tested for biodistribution of compound at 5 min in rat brain; assay type: ADME, organism-based; settings: in vivo
Rattus norvegicus [5] = species on record: Rattus norvegicus; test: Tested for biodistribution of compound at 5 min in rat lungs; assay type: ADME, organism-based, Lung; settings: in vivo
Rattus norvegicus [6] = species on record: Rattus norvegicus; test: Tested for biodistribution of compound at 5 min in rat stomach; assay type: ADME, organism-based; settings: in vivo
Mus musculus [7] = species on record: Mus musculus; test: Tested for biodistribution of compound at 60 min in mice intestine; assay type: ADME, organism-based; settings: in vivo, 1 h
In short: (§1)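 Male Swiss albino mice, at least five per group, received HPLC-purified 99mTc complex by tail vein. The complex was reconstituted in 50% methanol (0.1 mL, 2-3 μCi). Mice were killed by cardiectomy under light ether at 1-60 min pi. Organs were weighed and γ-counted against a 1% injected-dose standard to give % dose/organ. Blood and muscle were taken as 7% and 43% of body weight.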

Rattus norvegicus [8] = species on record: Rattus norvegicus; test: Tested for biodistribution of compound at 10 min in rat lungs; assay type: ADME, organism-based, Lung; settings: in vivo
In short: (§2)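 Wistar rats under ether anesthesia were dosed through the femoral vein with 0.1 mL of 99mTc complex (3-6 μCi) and dissected 5-60 min pi. Tissue radioactivity was γ-counted against a 1% injected-dose standard and expressed as % dose/organ. Blood and muscle were calculated from sample weight assuming 7% and 43% of body weight.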

Rattus norvegicus [9] = species on record: Rattus norvegicus; test: Tested for biodistribution of compound at 10 min in rat spleen; assay type: ADME, organism-based; settings: in vivo; in short: as §2
Rattus norvegicus [10] = species on record: Rattus norvegicus; test: Tested for biodistribution of compound at 10 min in rat stomach; assay type: ADME, organism-based; settings: in vivo; in short: as §2
Mus musculus [11] = species on record: Mus musculus; test: Tested for biodistribution of compound at 30 min in mice blood; assay type: ADME, organism-based; settings: in vivo, 0.5 h
In short: (§3)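 Male Swiss albino mice, at least five per group, received 0.1 mL (2-3 μCi) of HPLC-purified 99mTc complex reconstituted in 50% methanol by tail vein. They were killed by cardiectomy under light ether anesthesia at set times (1-60 min pi). Organs were weighed and γ-counted against a 1% injected-dose standard to give % dose/organ. Blood and muscle were taken as 7% and 43% of body weight.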

Mus musculus [12] = species on record: Mus musculus; test: Tested for biodistribution of compound at 30 min in mice stomach; assay type: ADME, organism-based; settings: in vivo, 0.5 h; in short: as §3
Rattus norvegicus [13] = species on record: Rattus norvegicus; test: Tested for biodistribution of compound at 30 min in rat brain; assay type: ADME, organism-based; settings: in vivo, 0.5 h; in short: as §2
Rattus norvegicus [14] = species on record: Rattus norvegicus; test: Tested for biodistribution of compound at 30 min in rat kidney; assay type: ADME, organism-based; settings: in vivo, 0.5 h; in short: as §2
Rattus norvegicus [15] = species on record: Rattus norvegicus; test: Tested for biodistribution of compound at 30 min in rat l intestine; assay type: ADME, organism-based; settings: in vivo, 0.5 h; in short: as §2
Rattus norvegicus [16] = species on record: Rattus norvegicus; test: Tested for biodistribution of compound at 30 min in rat liver; assay type: ADME, organism-based; settings: in vivo, 0.5 h
Rattus norvegicus [17] = species on record: Rattus norvegicus; test: Tested for biodistribution of compound at 30 min in rat stomach; assay type: ADME, organism-based; settings: in vivo, 0.5 h
Mus musculus [18] = species on record: Mus musculus; test: Tested for biodistribution of compound at 5 min in mice brain; assay type: ADME, organism-based; settings: in vivo; in short: as §1
Mus musculus [19] = species on record: Mus musculus; test: Tested for biodistribution of compound at 5 min in mice heart; assay type: ADME, organism-based; settings: in vivo; in short: as §1
Rattus norvegicus [20] = species on record: Rattus norvegicus; test: Tested for biodistribution of compound at 10 min in rat intestine; assay type: ADME, organism-based; settings: in vivo; in short: as §2
Mus musculus [21] = species on record: Mus musculus; test: Tested for biodistribution of compound at 10 min in mice spleen; assay type: ADME, organism-based; settings: in vivo; in short: as §3
Mus musculus [22] = species on record: Mus musculus; test: Tested for biodistribution of compound at 1 min in mice heart; assay type: ADME, organism-based; settings: in vivo; in short: as §3
Mus musculus [23] = species on record: Mus musculus; test: Tested for biodistribution of compound at 1 min in mice kidney; assay type: ADME, organism-based; settings: in vivo; in short: as §3
Mus musculus [24] = species on record: Mus musculus; test: Tested for biodistribution of compound at 1 min in mice liver; assay type: ADME, organism-based; settings: in vivo; in short: as §3
Mus musculus [25] = species on record: Mus musculus; test: Tested for biodistribution of compound at 1 min in mice muscle; assay type: ADME, organism-based, Muscle tissue; settings: in vivo; in short: as §3
Mus musculus [26] = species on record: Mus musculus; test: Tested for biodistribution of compound at 10 min in mice intestine; assay type: ADME, organism-based; settings: in vivo; in short: as §3
Mus musculus [27] = species on record: Mus musculus; test: Tested for biodistribution of compound at 10 min in mice kidney; assay type: ADME, organism-based; settings: in vivo; in short: as §3
Mus musculus [28] = species on record: Mus musculus; test: Tested for biodistribution of compound at 5 min in mice spleen; assay type: ADME, organism-based; settings: in vivo; in short: as §1

[4-methoxythio)phenolato][N,N-bis(2-mercaptoethyl)-N',N'-diethylethylenediamine] oxotechnetium
Dose/organ (Rattus norvegicus [1]): 0.15% | Dose/organ (Rattus norvegicus [2]): 8.15% | Dose/organ (Rattus norvegicus [3]): 0.46% | Dose/organ (Rattus norvegicus [4]): 1.45% | Dose/organ (Rattus norvegicus [5]): 9.38% | Dose/organ (Rattus norvegicus [6]): 2.18% | Dose/organ (Mus musculus [7]): 33.7% | Dose/organ (Rattus norvegicus [8]): 7.78% | Dose/organ (Rattus norvegicus [9]): 0.77% | Dose/organ (Rattus norvegicus [10]): 2.37% | Dose/organ (Mus musculus [11]): 1.29% | Dose/organ (Mus musculus [12]): 1.24% | Dose/organ (Rattus norvegicus [13]): 0.53% | Dose/organ (Rattus norvegicus [14]): 6.33% | Dose/organ (Rattus norvegicus [15]): 1.27% | Dose/organ (Rattus norvegicus [16]): 29.63% | Dose/organ (Rattus norvegicus [17]): 2.19% | Dose/organ (Mus musculus [18]): 3.01% | Dose/organ (Mus musculus [19]): 0.74% | Dose/organ (Rattus norvegicus [20]): 2.7% | Dose/organ (Mus musculus [21]): 0.36% | Dose/organ (Mus musculus [22]): 3.6% | Dose/organ (Mus musculus [23]): 1.7% | Dose/organ (Mus musculus [24]): 1.96% | Dose/organ (Mus musculus [25]): 17.26% | Dose/organ (Mus musculus [26]): 9.61% | Dose/organ (Mus musculus [27]): 3.18% | Dose/organ (Mus musculus [28]): 0.28%
